Article PMC4689628 (Organic & biomolecular chemistry, 2016)

Tests used:
MLL1 SET domain [1] = molecular target: T1, MLL1 SET domain (Homo sapiens, UniProt Q03164); assay: differential static light scattering; format: binding; conditions: Supplementary Figure 3
MLL1 SET domain [2] = molecular target: T1, MLL1 SET domain; assay: saturation-transfer difference; format: binding; conditions: Supplementary Figure 2
tetrameric MLL1 complex [3] = molecular target: T2, tetrameric MLL1 complex (Homo sapiens, UniProt Q03164); assay: FL-NAH fluorescence polarization saturation binding, tetrameric complex
pentameric MLL1 complex [4] = molecular target: T3, pentameric MLL1 complex (Homo sapiens, UniProt Q03164); assay: FL-NAH fluorescence polarization saturation binding, pentameric complex
MLL1 SET domain [5] = molecular target: T1, MLL1 SET domain; assay: FL-NAH fluorescence polarization saturation binding, isolated SET domain; conditions: SET Only
Method in brief: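 The isolated MLL1 SET domain was titrated in increasing concentrations against 50 nM fluorescein-azaadenosylhomocysteine probe. Buffer was 20 mM Tris pH 8.0, 0.01% Triton X-100, 5 mM DTT. Incubation was 30 min at ambient temperature. FP was read at ex 485/em 528 nm. Kd and ΔFPmax came from nonlinear least-squares single-site saturation fit of ΔFP. Mean ± SD, three independent experiments.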

[6] = molecular target: T4, trimeric MLL1 complex (MLL1, RbBP5 and WDR5) (Homo sapiens, UniProt Q03164); assay: FL-NAH fluorescence polarization saturation binding, trimeric complex
pentameric MLL1 complex [7] = molecular target: T3, pentameric MLL1 complex; assay: FL-NAH displacement FP assay, pentameric complex; format: binding; conditions: for Hill Slope: Pentameric complex, FL-NAH displacement curve
tetrameric MLL1 complex [8] = molecular target: T2, tetrameric MLL1 complex; assay: FL-NAH displacement FP assay, tetrameric complex; format: binding; conditions: for Hill Slope: Tetrameric complex, FL-NAH displacement curve
Method in brief: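 The tetrameric MLL1 complex was diluted to its own Kd (probe) concentration. It was then incubated 30 min at ambient temperature with 50 nM fluorescein-azaadenosylhomocysteine probe and increasing concentrations of test compound. Buffer was 20 mM Tris pH 8.0, 0.01% Triton X-100, 5 mM DTT. FP was read at ex 485/em 528 nm, in mP. Kdisp and Hill coefficient came from nonlinear least-squares sigmoidal fit. Mean ± SD, ≥3 independent experiments.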

MLL1 SET domain [9] = molecular target: T1, MLL1 SET domain; assay: FL-NAH displacement FP assay, isolated SET domain; format: binding; conditions: for Hill Slope: SET Only, FL-NAH displacement curve
[10] = molecular target: T4, trimeric MLL1 complex (MLL1, RbBP5 and WDR5); assay: FL-NAH displacement FP assay, trimeric complex; format: binding; conditions: for Hill Slope: Trimeric complex, FL-NAH displacement curve
[11] = polarization expressed in mP (methods)

T1 sequence (Q03164 3829-3945 limits assumed): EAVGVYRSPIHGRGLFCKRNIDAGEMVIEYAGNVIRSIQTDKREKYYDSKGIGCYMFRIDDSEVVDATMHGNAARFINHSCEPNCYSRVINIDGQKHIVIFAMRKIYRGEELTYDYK
T2 sequence (Q03164 3829-3945): as the sequence (Q03164 3829-3945 limits assumed) above
T2 sequence (Q15291 whole entry, further chain): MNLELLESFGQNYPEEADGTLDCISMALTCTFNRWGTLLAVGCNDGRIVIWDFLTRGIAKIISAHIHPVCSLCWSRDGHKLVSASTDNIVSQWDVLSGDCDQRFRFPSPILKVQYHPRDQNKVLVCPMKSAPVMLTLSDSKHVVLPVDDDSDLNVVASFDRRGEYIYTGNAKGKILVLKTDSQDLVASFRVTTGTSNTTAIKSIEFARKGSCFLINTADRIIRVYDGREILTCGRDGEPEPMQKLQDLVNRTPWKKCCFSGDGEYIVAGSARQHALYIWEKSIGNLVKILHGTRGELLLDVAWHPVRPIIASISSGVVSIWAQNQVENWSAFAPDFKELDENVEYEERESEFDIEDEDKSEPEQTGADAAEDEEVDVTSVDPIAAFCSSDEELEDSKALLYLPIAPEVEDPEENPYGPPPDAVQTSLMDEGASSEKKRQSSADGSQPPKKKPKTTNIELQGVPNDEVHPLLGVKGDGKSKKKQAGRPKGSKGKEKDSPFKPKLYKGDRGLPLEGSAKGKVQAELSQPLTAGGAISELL
T2 sequence (Q9UBL3 whole entry, further chain): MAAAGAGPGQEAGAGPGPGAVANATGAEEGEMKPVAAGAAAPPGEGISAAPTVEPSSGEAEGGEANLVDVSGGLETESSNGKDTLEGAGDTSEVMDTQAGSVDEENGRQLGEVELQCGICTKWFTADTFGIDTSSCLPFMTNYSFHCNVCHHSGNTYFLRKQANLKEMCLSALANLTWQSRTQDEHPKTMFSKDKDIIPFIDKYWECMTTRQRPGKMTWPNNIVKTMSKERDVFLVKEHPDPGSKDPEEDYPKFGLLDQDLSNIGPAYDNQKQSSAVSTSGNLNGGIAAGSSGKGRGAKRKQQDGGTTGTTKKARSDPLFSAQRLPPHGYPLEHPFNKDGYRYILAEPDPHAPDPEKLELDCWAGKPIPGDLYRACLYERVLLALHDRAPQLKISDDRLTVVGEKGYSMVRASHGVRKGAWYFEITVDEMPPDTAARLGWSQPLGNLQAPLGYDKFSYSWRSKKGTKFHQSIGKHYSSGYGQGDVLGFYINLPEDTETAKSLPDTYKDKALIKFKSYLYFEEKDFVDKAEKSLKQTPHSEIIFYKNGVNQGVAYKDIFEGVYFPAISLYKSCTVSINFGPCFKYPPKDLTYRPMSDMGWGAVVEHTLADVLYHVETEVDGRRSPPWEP

SMILES	binding to MLL1 SET domain alone by differential static light scattering (MLL1 SET domain [1])	binding to MLL1 SET domain alone by STD NMR (MLL1 SET domain [2])	Kd (tetrameric MLL1 complex [3]; 50 nM FL-NAH, FP after 30 min) [µM]	ΔFPmax (tetrameric MLL1 complex [3]; [11])	Kd (pentameric MLL1 complex [4]; 50 nM FL-NAH, FP after 30 min) [µM]	ΔFPmax (pentameric MLL1 complex [4]; [11])	Kd (MLL1 SET domain [5]; 50 nM FL-NAH, FP after 30 min) [µM]	ΔFPmax (MLL1 SET domain [5]; [11])	Kd ([6]; 50 nM FL-NAH, FP after 30 min) [µM]	ΔFPmax [6, 11]	Hill Slope (pentameric MLL1 complex [7])	increase in potency of FL-NAH displacement, pentameric complex relative to the isolated SET domain (pentameric MLL1 complex [7]; pentameric vs isolated SET domain) [fold]	Hill Slope (tetrameric MLL1 complex [8])	Hill Slope (MLL1 SET domain [9])	Hill Slope [10]	IC50 (pentameric MLL1 complex [7]) [µM]	IC50 (tetrameric MLL1 complex [8]) [µM]	IC50 (MLL1 SET domain [9]) [µM]	IC50 [10] [µM]
Nc1ncnc2c1ncn2[C@@H]1O[C@H](CN(CC[C@H](N)C(=O)O)Cc2cn(CCNC(=O)c3ccc4c(c3)C(=O)OC43c4ccc(O)cc4Oc4cc(O)ccc43)nn2)[C@@H](O)[C@H]1O [FL-NAH, fluorescein linked with N-adenosylhomocysteine]	confirmed	confirmed	1.4 ± 0.4	300 ± 30	0.2 ± 0.03	270 ± 20	1 ± 0.1	240 ± 3	7 ± 3	260 ± 40									
Nc1ncnc2c1ncn2[C@@H]1O[C@H](CSCC[C@H](N)C(=O)O)[C@@H](O)[C@H]1O [SAH]											−1.4 ± 0.3	20	−1.9 ± 0.1	−0.9 ± 0.2	−1.5 ± 0.3				
C[S+](CC[C@H](N)C(=O)[O-])C[C@H]1O[C@@H](n2cnc3c(N)ncnc32)[C@H](O)[C@@H]1O (stereo partly shown) [SAM, S-adenosylmethionine]											−1.6 ± 0.3		−1.7 ± 0.2	−1.2 ± 0.1	−1.6 ± 0.4	1 ± 0.2	1 ± 0.1	14 ± 2	7 ± 1
Nc1ncnc2c1ncn2[C@@H]1O[C@H](C[C@@H](N)CC[C@H](N)C(=O)O)[C@@H](O)[C@H]1O [Sinefungin, sinefungin]											−1.1 ± 0.3		−1.2 ± 0.1	−0.9 ± 0.1	−1.1 ± 0.3	0.5 ± 0.1	2 ± 0.2	9 ± 0.2	10 ± 2.5
